One molecule from ChEMBL document CHEMBL3259653, “Potent and selective inhibitors of human reticulocyte 12/15-lipoxygenase as anti-stroke therapies” (J Med Chem, 2014) can be followed below.

The source made the active and inactive calls. The rule behind the calls is not given here.

The nature of data set [1]: Metabolic stability in mouse plasma assessed as compound remaining measured at 2 hrs. The format is ADME, cell-free. To be noted: read-out: Stability. In short, it runs like this: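 Compound was incubated in mouse plasma, and the percent remaining was measured at 2 h. Run at a contract lab.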
For the next data set, the system named is Mus musculus. Description: Neuroprotective activity in C57BL6J mouse distal middle cerebral artery occlusion model of permanent focal ischemia assessed as reduction in infarct size at 50 mg/kg, ip administered 2 hrs post ischemia induction measured after 24 hrs by TTC staining relative to vehicle-treated control. Set-up: scale not given: the % may be the effect or the level left. The format is functional. To be noted: route intraperitoneal. The method in brief:
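FeCl3-induced distal MCA occlusion: 10% FeCl3-saturated filter paper on intact dura along MCA under 1.5% isoflurane in N2O/O2, body temperature held at 37 ± 0.3 °C, rCBF followed by laser doppler for 3 h. Compound or DMSO vehicle given IP after 2 h ischemia. Sacrifice at 24 h; TTC staining of 1 mm slices, indirect infarct volume; surgeon and assessor blinded.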

Data set [2] has as its target T1, Polyunsaturated fatty acid lipoxygenase ALOX15 (Mus musculus) (UniProt P39654).
T1 sequence (whole entry): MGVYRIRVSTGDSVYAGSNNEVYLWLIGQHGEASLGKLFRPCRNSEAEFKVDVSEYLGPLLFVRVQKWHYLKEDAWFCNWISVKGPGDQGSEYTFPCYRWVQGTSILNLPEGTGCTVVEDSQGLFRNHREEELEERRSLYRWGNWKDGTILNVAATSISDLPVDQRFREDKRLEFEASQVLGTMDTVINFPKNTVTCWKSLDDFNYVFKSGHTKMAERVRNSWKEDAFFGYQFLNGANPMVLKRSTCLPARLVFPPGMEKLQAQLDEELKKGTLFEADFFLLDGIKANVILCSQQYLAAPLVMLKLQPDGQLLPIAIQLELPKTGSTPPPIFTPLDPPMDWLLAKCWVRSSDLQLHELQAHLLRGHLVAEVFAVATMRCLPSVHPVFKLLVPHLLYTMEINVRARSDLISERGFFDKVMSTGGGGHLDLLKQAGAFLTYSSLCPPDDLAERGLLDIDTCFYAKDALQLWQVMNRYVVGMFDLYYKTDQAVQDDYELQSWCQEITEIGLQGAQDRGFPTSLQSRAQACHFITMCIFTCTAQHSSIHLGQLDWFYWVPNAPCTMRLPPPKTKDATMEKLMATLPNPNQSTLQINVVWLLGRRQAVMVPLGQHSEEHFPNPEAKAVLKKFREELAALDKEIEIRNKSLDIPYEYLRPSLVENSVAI
Description: Inhibition of 12/15-lipoxygenase in mouse HT22 cells assessed as protection against glutamate-induced cell death after 24 hrs by LDH release assay. The format is cell-based. The settings on record: HT-22. In short, it runs like this: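 HT22 mouse hippocampal cells were grown in DMEM with 10% FBS and penicillin/streptomycin, seeded at 1 × 10^4 cells/well and treated 18 h later at 50–70% confluence. Medium was exchanged for fresh medium with 5 mM glutamate plus compound or DMSO (≤0.1% final). Death was scored as percent LDH released to the medium versus the cell extract, background-subtracted.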

The target in data set [3] is T1, Polyunsaturated fatty acid lipoxygenase ALOX15 (Mus musculus). Description: Inhibition of 12/15-lipoxygenase in mouse HT22 cells assessed as reduction of 12-HETE production at 10 uM after 24 hrs by HPLC/MS analysis. The settings on record: HT-22. The format is cell-based. In short, it runs like this:
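HT22 cells were grown in 75 cm² flasks in phenol red-free DMEM with 5% FBS and treated at 50–70% confluence with 5 mM glutamate with or without compound. After 24 h the eicosanoid fraction of the medium was isolated on a C-18 cartridge. 12-HETE was quantified by HPLC/MS against a 12(S)-HETE standard curve.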

Data set [4] concerns the target T2, Prostaglandin G/H synthase 1 (Ovis aries) (UniProt P05979).
T2 sequence (whole entry): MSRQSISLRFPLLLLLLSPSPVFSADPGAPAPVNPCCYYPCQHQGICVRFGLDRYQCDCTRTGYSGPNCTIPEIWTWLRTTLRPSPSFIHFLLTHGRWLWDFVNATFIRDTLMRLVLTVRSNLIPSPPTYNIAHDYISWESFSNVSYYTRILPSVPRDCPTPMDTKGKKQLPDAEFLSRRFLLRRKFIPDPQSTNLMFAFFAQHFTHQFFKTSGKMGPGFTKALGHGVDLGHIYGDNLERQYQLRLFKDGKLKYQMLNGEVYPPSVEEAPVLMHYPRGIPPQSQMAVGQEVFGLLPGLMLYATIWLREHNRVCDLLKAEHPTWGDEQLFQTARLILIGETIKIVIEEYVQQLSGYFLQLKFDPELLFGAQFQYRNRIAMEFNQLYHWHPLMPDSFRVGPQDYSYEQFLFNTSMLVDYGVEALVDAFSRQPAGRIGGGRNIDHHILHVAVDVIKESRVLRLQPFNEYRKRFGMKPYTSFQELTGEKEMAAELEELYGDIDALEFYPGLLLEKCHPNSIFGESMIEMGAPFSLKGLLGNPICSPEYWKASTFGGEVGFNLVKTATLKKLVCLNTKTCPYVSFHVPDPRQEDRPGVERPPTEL
Description: Inhibition of ovine COX-1 using arachidonic acid as substrate assessed as consumption of oxygen at 5 uM preincubated for 5 mins followed by substrate addition by oxygen electrode-based assay relative to control. The method in brief: (§1)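 COX-1 or COX-2 (2–5 μg) in 0.1 M Tris-HCl pH 8.0 with 5 mM EDTA, 2 mM phenol and 1 μM hematin at 37 °C. Inhibitor was preincubated 5 min, then 100 μM arachidonic acid was added. Oxygen consumption was read on an oxygen electrode, and percent inhibition was calculated against a DMSO control, with indomethacin as positive control.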

In data set [5] the target is T3, Prostaglandin G/H synthase 2 (Homo sapiens) (UniProt P35354).
T3 sequence (whole entry): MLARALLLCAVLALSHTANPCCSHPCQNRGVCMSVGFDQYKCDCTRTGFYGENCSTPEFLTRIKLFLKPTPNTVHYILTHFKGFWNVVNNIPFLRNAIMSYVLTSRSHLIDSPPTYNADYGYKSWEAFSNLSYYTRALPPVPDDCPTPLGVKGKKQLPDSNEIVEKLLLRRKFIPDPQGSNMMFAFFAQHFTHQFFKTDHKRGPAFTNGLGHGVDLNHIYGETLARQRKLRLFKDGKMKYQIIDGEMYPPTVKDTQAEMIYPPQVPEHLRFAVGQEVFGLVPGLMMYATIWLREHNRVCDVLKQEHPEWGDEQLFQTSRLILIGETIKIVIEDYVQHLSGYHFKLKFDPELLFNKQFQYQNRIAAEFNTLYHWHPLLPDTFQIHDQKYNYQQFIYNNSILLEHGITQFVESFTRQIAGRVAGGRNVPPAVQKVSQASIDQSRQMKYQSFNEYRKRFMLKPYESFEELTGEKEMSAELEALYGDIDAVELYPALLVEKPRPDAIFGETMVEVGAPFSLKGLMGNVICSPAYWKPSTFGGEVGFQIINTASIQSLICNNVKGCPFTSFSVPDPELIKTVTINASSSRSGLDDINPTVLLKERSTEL
Description: Inhibition of human COX-2 using arachidonic acid as substrate assessed as consumption of oxygen at 5 uM preincubated for 5 mins followed by substrate addition by oxygen electrode-based assay relative to control. The method in brief: as §1

In data set [6] the test system is Liver microsome. Description: Half life in rat liver microsomes in presence of NADPH. The format is ADME. The method in brief:
(§2)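 Rat or mouse liver microsomes were incubated with NADPH, and half-life was taken from compound depletion. Run at a contract lab.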
Background: Liver microsomes are vesicles of endoplasmic reticulum, rich in cytochrome P450 enzymes.

Data set [7] concerns Liver. Description: Half life in mouse liver microsomes in presence of NADPH. The format is ADME. In short, it runs like this:
as §2

The test system of data set [8] is Liver microsome. Description: Metabolic stability in rat liver microsomes measured over 1 hr in absence of NADPH. The format is ADME. The method in brief: (§3)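 Liver microsomes (mouse or rat) were incubated without NADPH over a 1 h period, and compound degradation was followed. Run at a contract lab.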
In data set [9] the test system is Liver. Description: Metabolic stability in mouse liver microsomes measured over 1 hr in absence of NADPH. The format is ADME. The method in brief:
as §3

A short description of data set [10]: Stability of the compound in buffer at pH 2 measured over 48 hrs. The format is physicochemical. To be noted: pH 2, 48 h.
Data set [11] is described as follows: Stability of the compound in DPBS buffer at pH 7.4 measured over 48 hrs. The format is physicochemical. To be noted: pH 7.4, 48 h.
Data set [12] is described as follows: Stability of the compound in buffer at pH 9 measured over 48 hrs. The format is physicochemical. To be noted: pH 9, 48 h.
For data set [13], the system named is Plasma. Description: Half life in CD1 mouse plasma at 30 mg/kg, ip. The format is ADME, organism-based. Set-up: dose 30 mg/kg, route intraperitoneal. To be noted: in vivo. The method in brief: (§4)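 Male CD1 mice, 6–8 weeks old, given a single 30 mg/kg IP dose formulated as a solution in 10% Solutol, 10% Cremophor EL and 20% PEG 400 in saline. Plasma and brain were sampled at eight time points over 24 h, in triplicate. Study run at a contract lab.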

In data set [14] the test system is Brain. Description: Half life in CD1 mouse brain at 30 mg/kg, ip. Set-up: dose 30 mg/kg, route intraperitoneal. The format is ADME, organism-based. To be noted: in vivo. The method in brief:
as §4

The test system of data set [15] is Plasma. Description: Cmax in CD1 mouse plasma at 30 mg/kg, ip. The format is ADME, organism-based. Details: dose 30 mg/kg, route intraperitoneal. To be noted: in vivo. The method in brief: as §4
For data set [16], the system named is Brain. Description: Cmax in CD1 mouse brain at 30 mg/kg, ip. The format is ADME, organism-based. Details: dose 30 mg/kg, route intraperitoneal. The settings on record: in vivo. In short, it runs like this: as §4

For the molecule `CNc1oc(-c2cccc3ccccc23)nc1C#N`, the remaining at 2 h in [1] was 100%. Moreover, in the data set with Mus musculus, the Activity was 30%. Further, the inhibition (in general, how much of the control response was suppressed) was “Dose-dependent effect” in [2], less than 10% in [4] and less than 10% in [5]. Also, the inhibition entry in data set [3] was “Active”. Also, the t1/2 was found to be 18 min in the data set with Liver microsome [6], 5.5 min in the data set on Liver [7], 66 min with Plasma [13] and 60 min in the data set on Brain [14]. Moreover, the Stability result (in the data set with Liver microsome [8]; in the data set on Liver [9]; in data set [10]; in data set [11]; in data set [12]) was “Stable” throughout. Also, the Cmax (commonly the highest concentration seen after dosing) with Plasma [15] turned out to be 13.8 µM; in the data set with Brain [16], 28.8 µM.
